Laboratory results: ChEMBL document CHEMBL3580549, “Lignan Glycosides from the Twigs of Chaenomeles sinensis and Their Biological Activities” (J Nat Prod, 2015)
pIC50: −log10 of the molar value.

Tests used:
SK-MEL-2 = test: Cytotoxicity against human SK-MEL-2 cells by SRB assay; type: functional, cell-based
HCT-15 = test: Cytotoxicity against human HCT15 cells by SRB assay; type: functional, cell-based
[1] = Cytotoxicity against mouse BV2 cells assessed as cell viability at 20 uM by MTT assay relative to control; type: cell-based, BV-2; settings: read-out: Activity
A549 = test: Cytotoxicity against human A549 cells by SRB assay; type: functional, cell-based
SK-OV-3 = test: Cytotoxicity against human SKOV3 cells by SRB assay; type: functional, cell-based
C6 = test: Neuroprotective activity in rat C6 cells assessed as stimulation of NGF release at 20 uM after 24 hrs by ELISA relative to control; type: functional
In short: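 C6 rat glioma cells were treated with each compound at 20 μM, and NGF secreted into the medium was measured. Stimulation is given as percent of control, and 6-shogaol was the positive control.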

[2] = Antiinflammatory activity against LPS-stimulated mouse BV2 cells assessed as inhibition of nitric oxide production preincubated for 30 mins followed by LPS stimulation measured after 24 hrs by Griess assay; type: functional, cell-based; settings: BV-2
In short: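 Murine BV2 microglial cells were activated with lipopolysaccharide. NO released into the culture medium was measured, and IC50 was derived from the inhibition of NO production. L-NMMA was the positive control.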

Compound: COc1cc([C@@H]2Oc3c(OC)cc(CCCO)cc3[C@H]2CO[C@@H]2O[C@@H](C)[C@H](O)[C@@H](O)[C@H]2O)cc(OC)c1O
- pIC50 (SK-MEL-2): < 5.00
- pIC50 (HCT-15): < 5.00
- viability at 20 µM [1]: 104%
- pIC50 (A549): < 5.00
- pIC50 (SK-OV-3): < 5.00
- Activity (C6): 106.85%

Compound: COc1cc([C@H]2c3c(cc(OC)c(O)c3OC)C[C@@H](CO)[C@@H]2CO[C@@H]2O[C@@H](C)[C@H](O)[C@@H](O)[C@H]2O)cc(OC)c1O
- pIC50 (SK-MEL-2): < 5.00
- pIC50 (HCT-15): < 5.00
- viability at 20 µM [1]: 99.1%
- pIC50 (A549): < 5.00
- pIC50 (SK-OV-3): < 5.00
- pIC50 [2]: 4.50

Compound: COc1cc([C@H]2c3cc(O)c(OC)cc3C[C@@H](CO)[C@@H]2CO[C@@H]2O[C@@H](C)[C@H](O)[C@@H](O)[C@H]2O)ccc1O [AVICULIN]
- pIC50 (SK-MEL-2): < 5.00
- pIC50 (HCT-15): < 5.00
- viability at 20 µM [1]: 96.1%
- pIC50 (A549): < 5.00
- pIC50 (SK-OV-3): < 5.00
- pIC50 [2]: 4.40
- Activity (C6): 123.06%

Compound: COc1cc(C[C@H](CO)[C@@H](CO[C@@H]2O[C@@H](C)[C@H](O)[C@@H](O)[C@H]2O)Cc2cc(OC)c(O)c(OC)c2)cc(OC)c1O
- pIC50 (SK-MEL-2): < 5.00
- pIC50 (HCT-15): < 5.00
- viability at 20 µM [1]: 104%
- pIC50 (A549): < 5.00
- pIC50 (SK-OV-3): < 5.00
- pIC50 [2]: 4.67
- Activity (C6): 167.61%

Compound: COc1cc(C[C@@H]2CO[C@@H](c3ccc(O)c(OC)c3)[C@@H]2CO[C@@H]2O[C@@H](C)[C@H](O)[C@@H](O)[C@H]2O)ccc1O
- pIC50 (SK-MEL-2): < 5.00
- pIC50 (HCT-15): < 5.00
- viability at 20 µM [1]: 102%
- pIC50 (A549): < 5.00
- pIC50 (SK-OV-3): < 5.00
- pIC50 [2]: 3.75
- Activity (C6): 144.31%

Compound: CNC(=N)NCCC[C@H](N)C(=O)O [TILARGININE]
- viability at 20 µM [1]: 106%
- pIC50 [2]: 4.61

Compound: COc1cc(C[C@@H]2CO[C@@H](c3cc(OC)c(O)c(OC)c3)[C@@H]2CO[C@@H]2O[C@@H](C)[C@H](O)[C@@H](O)[C@H]2O)cc(OC)c1O
- pIC50 (SK-MEL-2): < 5.00
- pIC50 (HCT-15): < 5.00
- viability at 20 µM [1]: 97.1%
- pIC50 (A549): < 5.00
- pIC50 (SK-OV-3): < 5.00
- pIC50 [2]: 3.70

Compound: COc1cc([C@H]2Oc3c(OC)cc(CCCO)cc3[C@@H]2CO[C@@H]2O[C@@H](C)[C@H](O)[C@@H](O)[C@H]2O)cc(OC)c1O
- pIC50 (SK-MEL-2): < 5.00
- pIC50 (HCT-15): < 5.00
- viability at 20 µM [1]: 98.2%
- pIC50 (A549): < 5.00
- pIC50 (SK-OV-3): < 5.00
- Activity (C6): 151.74%

Compound: COc1cc([C@H]2Oc3c(OC)cc(CCCO)cc3[C@@H]2CO[C@@H]2O[C@H](CO)[C@@H](O)[C@H](O)[C@H]2O)ccc1O
- pIC50 (SK-MEL-2): < 5.00
- pIC50 (HCT-15): < 5.00
- viability at 20 µM [1]: 97.2%
- pIC50 (A549): < 5.00
- pIC50 (SK-OV-3): < 5.00
- Activity (C6): 140.04%

Compound: COc1cc([C@H]2c3c(cc(OC)c(O)c3OC)C[C@@H](CO)[C@@H]2CO[C@@H]2O[C@H](CO)[C@@H](O)[C@H](O)[C@H]2O)cc(OC)c1O
- pIC50 (SK-MEL-2): < 5.00
- pIC50 (HCT-15): < 5.00
- viability at 20 µM [1]: 99.7%
- pIC50 (A549): < 5.00
- pIC50 (SK-OV-3): < 5.00
- pIC50 [2]: 4.42

Compound: CCCCC/C=C/C(=O)CCc1ccc(O)c(OC)c1 [SHOGAOL]
- Activity (C6): 141.75%

Compound: COc1cc(C[C@H]2CO[C@@H](c3cc(OC)c(O)c(OC)c3)[C@H]2CO[C@@H]2O[C@@H](C)[C@H](O)[C@@H](O)[C@H]2O)cc(OC)c1O
- pIC50 (SK-MEL-2): < 5.00
- pIC50 (HCT-15): < 5.00
- viability at 20 µM [1]: 113%
- pIC50 (A549): < 5.00
- pIC50 (SK-OV-3): < 5.00
- pIC50 [2]: 4.53
- Activity (C6): 124.67%

Compound: COc1cc([C@H]2Oc3c(OC)cc(CCCO)cc3[C@@H]2CO[C@@H]2O[C@@H](C)[C@H](O)[C@@H](O)[C@H]2O)ccc1O
- pIC50 (SK-MEL-2): < 5.00
- pIC50 (HCT-15): < 5.00
- viability at 20 µM [1]: 97.4%
- pIC50 (A549): < 5.00
- pIC50 (SK-OV-3): < 5.00
- Activity (C6): 102.88%
